# Screens (PubChem BioAssay)
# Insulin prom act = TRM-6 insulin promoter activation; TRM-6 cells, insulin promoter eGFP reporter, imaging; plate-scaled: unstimulated 0, stimulated control 100; activation, % at 2 µM; 130,000 tested, 0.81% active;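 active means activation at 2 µM above a set limit, confirmed on inspection of the cell images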;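 further: share of cells whose green reporter signal exceeds an intensity cutoff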
#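 material = TRM-6 human fetal islet cells, insulin promoter–eGFP reporter | input = 1,000 TRM-6 cells seeded per well | benchmarks = stimulated versus unstimulated wells as plate controls | measured by = automated fluorescence imaging of paraformaldehyde-fixed, Hoechst-counterstained cells, green channel | schedule = compound exposure 48 h, 37 °C | reagent = tamoxifen at 0.75 µM added at seeding for reporter induction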
# * marks the source's active call; other numbers are inactive results. Many of the other results were omitted from the sample, so hits are more common in it than they were.
SMILES,Insulin prom act
O=C(Cc1ccc(-c2ccccc2)cc1)NNC(=S)NCc1ccco1,0
COCCNC(=S)N/N=C(\C)c1cccc([N+](=O)[O-])c1,0
O=C(CN1CCOCC1)N1CCN(S(=O)(=O)c2ccccc2)C1c1ccccc1 (stereo not drawn),-3
CCCc1cc(=O)oc2cc(OCC(=O)Nc3cc(C)on3)ccc12,7
Cc1cccc(NC2=C(NCCO)C(=O)c3ccccc3C2=O)c1,-60
Cc1cc[n+](-c2nc3ccccc3nc2[N-]S(=O)(=O)c2cccs2)cc1C,-10
CCc1ccc(C2c3[nH]c4ccccc4c3CCN2C(=O)c2cc(C)nn2C)cc1 (stereo not drawn),4
CSc1ccc(Cl)c(C(=O)OCC(=O)N2CCOCC2)c1,7
Cc1nnc(SCC2CCCO2)n1-c1ccccc1 (stereo not drawn),8
Cc1ccnc(NC(=O)CCc2c(C)nc3ncnn3c2C)c1,0
O=[N+]([O-])c1ccc(OCc2cnc(Cl)s2)cc1,240*
CN1/C(=C\C(=O)Nc2ccc(Br)cc2)C(C)(C)c2ccccc21,0
CNc1c([N+](=O)[O-])cnn1-c1ccccn1,-9
COCCNC(=O)Cn1c(=O)n(C)c2ccccc21,8
CCOC(=O)c1cnc(SCc2ccccc2)nc1N,106
CC(=O)Nc1c(C(=O)c2ccccc2)oc2ccccc12,-71
COC(=O)c1ccc(Oc2nc(Nc3ccccc3)nc(N(C)C)n2)cc1,585*
CC(C)CNC(=O)NC(=O)COC(=O)c1cc(F)cc(F)c1,333*
NC(=O)Nc1ccc(Oc2c(F)c(F)c(F)c(F)c2F)cc1,-9
CC(/C=C/c1ccccc1)=N\NC(=O)c1ccc(Br)cc1,389*
CC(=O)Nc1ccc(C(=O)OCC(=O)NC2CCCCCCC2)cc1,0
Cc1cc(C)nc(NC(=O)CSc2nc3ccccc3s2)n1,-4
COc1c(N)c2ccccc2[nH]c1=O,-2
Cc1ccc(S(=O)(=O)NC2=NCN(C3CCCCC3)CN2)cc1,125*
CCc1cc(C(=O)O)c(NC(=O)c2cc(OC)c(OC)c(OC)c2)s1,-7
SMILES,Insulin prom act
Cc1ccc(CS(=O)(=O)CCC(=O)NCCC2=CCCCC2)cc1,0
COc1ccc(/C(N)=N/OC(=O)Oc2ccccc2)cc1OC,-2
O=C(NCc1ccccn1)C1CCN(S(=O)(=O)c2ccccc2)CC1,0
O=C(/C=C/c1ccc([N+](=O)[O-])cc1)N(c1ccccn1)C1CCCCC1,0
CC1CCN(C(=O)C2CCN(CC(C)c3ccccc3)CC2)CC1 (stereo not drawn),368
Cc1c(C(=O)Nc2ccc(-c3nnc4n3CCCCC4)cc2)oc2ccc(Br)cc12,-7
CC(=O)Nc1nc(-c2ccccc2)nc(C)c1C(C)=O,-3
CCOC(=O)COn1c(=O)c(-c2ccc(OC)c(OC)c2)[n+]([O-])c2ccccc21,0
Cc1ccc(Nc2ccc(N3CCN(c4ccc([N+](=O)[O-])cc4)CC3)nn2)cc1,-8
CCOC(=O)c1c(-c2ccncc2)csc1N,460*
CCc1ccc(C(=O)NNC(=O)OC)cc1,-7
COCCCNC(=O)CN1C(=O)c2ccccc2C1=O,0
CCC(C)C(=O)N1c2ccccc2C(=C2SC(C(=O)OC)=C(C(=O)OC)S2)C(=S)C1(C)C (stereo not drawn),-5
COc1cccc(N2CCN(Cc3nc4ccccc4c(=O)[nH]3)CC2)c1,-79
Cc1ccc(-c2nc(NCc3ccco3)n(S(C)(=O)=O)n2)cc1,-8
Cn1c(SCC(=O)NCc2ccco2)nnc1-c1ccccc1,437*
CC(C)(C)NC(=O)c1cnn(-c2ccccc2)c1NC(=O)c1ccccc1,0
COc1ccc(S(=O)(=O)Nc2ccc(N(C)C(C)=O)cc2)cc1,103*
Cc1c(NC(=O)CSc2nnc3sc4ccccc4n23)c(=O)n(-c2ccccc2)n1C,3
CCOC(=O)N1CCN(C(=O)CCn2c(=S)[nH]c3ccsc3c2=O)CC1,-7
S=C(c1ccc(-c2ccccc2Cl)o1)N1CCOCC1,7
COCCN(C(=O)C1CC1)c1nnc(-c2cccc(C)c2)s1,182*
Cc1c(=O)n(OCc2cccc(F)c2)c2ccccc2[n+]1[O-],132*
COC(=O)c1cn(-c2ccccc2)c(C)c1C(=O)OC,592*
C/C(=N\N1C(=O)CSC1=S)c1ccc(Br)cc1,8
SMILES,Insulin prom act
COc1ccc(N2CCN(C(=O)CSc3ncnc4c3cnn4-c3ccccc3C)CC2)cc1,-83
COc1ccc(NC2=CC(=O)N(C)C2=O)cc1,0
CN(CCO)c1c2c(nc3cc(-c4cccc(F)c4)nn13)CCCC2,95*
Cc1onc(-c2ccccc2Cl)c1C(=O)Nc1cccc2nsnc12,-77
Cc1cc(Cl)ccc1OCC(=O)Nc1ccccc1N1CCOCC1,363
CCOC(=O)c1c(NC(=O)COC(=O)CNC(=O)c2ccco2)sc(C(C)=O)c1C,-5
C=CCc1ccccc1OCCOc1ccc([N+](=O)[O-])cc1/C=N/NC(N)=O,0
COc1ccc2c(c1)c(=O)c(C(=O)c1ccccc1)cn2Cc1ccc(C)cc1,-7
CCOC(=O)c1cn2cccnc2n1,-3
CSc1ccc(S(=O)(=O)Nc2ccc(F)cc2)cc1,420*
O=S(=O)(c1ccc(OCC(O)CN2CCN(c3ccccc3)CC2)cc1)N1CCOCC1 (stereo not drawn),111
CCOC(=O)C1=CN(c2cccc(F)c2)C=C(C(=O)OCC)C1c1cc(OC)c(O)c([N+](=O)[O-])c1,0
Cc1nnc(SCC(N)=O)n1CCc1ccccc1,-64
CCOC(=O)C1CCCN(C(=S)Nc2ccc(OC)cc2)C1 (stereo not drawn),0
CCOC(=O)C1(CC2CC2)CCN(Cc2ccc(OC)cc2F)CC1,5
COc1ccccc1N1CCN(c2ccc(Cl)nn2)CC1,-7
CCOc1cccc(N2C(=O)CC(N3CCN(c4ccc(S(=O)(=O)CC)cc4)CC3)C2=O)c1 (stereo not drawn),80*
CC1CCCCC12NC(=O)N(CC(=O)NC(=O)NCc1ccco1)C2=O (stereo not drawn),5
COc1ccc(NC(=S)NCCSc2ccc(Cl)cc2)c(OC)c1,-9
CCCN(Cc1ccccc1)C(=S)Nc1ccc(SC(F)F)cc1,-8
CCOC(=O)C(NC(=O)Nc1ncccn1)(Oc1ccccc1)C(F)(F)F (stereo not drawn),190*
Cc1sc2nc(CN(Cc3cccs3)C(=O)C3CC3)[nH]c(=O)c2c1C,-76
Cc1[nH]c2ccccc2c1CCN(Cc1cccnc1)C(=S)Nc1ccc(F)cc1,0
Cc1cc(C)cc(NC(=O)c2cccn2-c2ncc(C(F)(F)F)cc2Cl)c1,175*
O/N=C/c1ccccc1Oc1ccccc1,3
Cc1c(OCc2ccccc2)c(=O)ccn1Cc1ccc(Cl)cc1,6
Cc1ccc(-c2nnn(CC(=O)N(CC3CCCO3)C(C(=O)NC3CCCC3)c3ccc(F)cc3)n2)o1 (stereo not drawn),500*
O=C1C2CCCN2C(=O)N1CCCCN1CCN(c2ccc(F)cc2)CC1 (stereo not drawn),8
